# Results of several laboratories.
# Protocols differ between the studies behind these lines.
# Target: Serine/threonine-protein kinase Nek1 (NEK1, Homo sapiens, UniProt Q96PY6)
# One construct used (Q96PY6 1-1258): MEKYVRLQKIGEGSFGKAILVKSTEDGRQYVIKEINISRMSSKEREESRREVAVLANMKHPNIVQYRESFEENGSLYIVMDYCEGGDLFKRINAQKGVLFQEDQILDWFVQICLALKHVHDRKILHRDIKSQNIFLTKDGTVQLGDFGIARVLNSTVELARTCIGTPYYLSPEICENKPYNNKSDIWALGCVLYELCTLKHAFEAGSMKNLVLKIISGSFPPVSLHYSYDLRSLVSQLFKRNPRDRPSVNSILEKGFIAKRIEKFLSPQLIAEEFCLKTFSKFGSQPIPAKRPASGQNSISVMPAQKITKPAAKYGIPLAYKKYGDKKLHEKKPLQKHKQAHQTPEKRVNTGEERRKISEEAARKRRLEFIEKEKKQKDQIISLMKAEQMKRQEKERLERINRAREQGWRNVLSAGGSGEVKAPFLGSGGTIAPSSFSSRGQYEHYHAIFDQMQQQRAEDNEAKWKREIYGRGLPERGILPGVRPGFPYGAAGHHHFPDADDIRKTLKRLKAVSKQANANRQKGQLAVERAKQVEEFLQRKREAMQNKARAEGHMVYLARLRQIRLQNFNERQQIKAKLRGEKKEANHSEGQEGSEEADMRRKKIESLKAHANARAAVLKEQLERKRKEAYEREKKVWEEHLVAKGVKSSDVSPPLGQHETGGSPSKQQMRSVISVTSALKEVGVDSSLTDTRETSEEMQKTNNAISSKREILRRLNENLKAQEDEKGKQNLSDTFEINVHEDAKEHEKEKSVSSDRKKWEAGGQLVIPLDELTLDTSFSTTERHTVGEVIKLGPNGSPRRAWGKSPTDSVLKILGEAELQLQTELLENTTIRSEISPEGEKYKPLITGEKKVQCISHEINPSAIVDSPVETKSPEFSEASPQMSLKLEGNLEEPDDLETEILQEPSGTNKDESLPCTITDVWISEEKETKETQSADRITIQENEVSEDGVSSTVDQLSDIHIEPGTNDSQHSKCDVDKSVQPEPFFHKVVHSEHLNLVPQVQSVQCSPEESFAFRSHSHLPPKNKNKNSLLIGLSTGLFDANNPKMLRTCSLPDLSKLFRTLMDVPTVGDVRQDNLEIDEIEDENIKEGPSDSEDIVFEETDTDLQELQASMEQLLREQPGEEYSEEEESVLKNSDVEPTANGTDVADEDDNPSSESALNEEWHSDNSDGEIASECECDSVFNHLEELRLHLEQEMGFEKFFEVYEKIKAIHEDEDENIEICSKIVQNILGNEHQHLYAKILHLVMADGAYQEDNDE
Structure (SMILES),effect on,mode,method,cell line,concentration,measurement,result
CS(=O)(=O)CCNCc1ccc(-c2ccc3ncnc(Nc4ccc(OCc5cccc(F)c5)c(Cl)c4)c3c2)o1,cell-free assay,,,,0.5 µM,remaining signal,71.8%
C[C@@H]1CN(c2cc(-c3nn(C)c4ccc(OC5(C)CC5)cc34)ncn2)C[C@H](C)O1,cell-free assay,,competition with immobilised ligand,,1 µM,remaining binding,83%
Cn1cnc(Br)c1C1=CN(c2ncnc3[nH]cnc23)CCS1,enzyme activity,inhibitor,radiometric,,2 µM,inhibition,96.5%
COc1cc2ncnc(Nc3ccc(Oc4ccccc4)c(C)c3C)c2cc1OC,enzyme activity,inhibitor,,,1 µM,inhibition,-2%
COc1cccc2c(NCc3ccccc3)nc(-n3c(N)nc4ccccc43)nc12,target engagement in cells,inhibitor,chemoproteomics,,20 mM,inhibition,-13%
C[C@@H]1CN(c2cc(-c3n[nH]c4ccc(OC5(C)CC5)cc34)ncn2)C[C@H](C)O1,cell-free assay,,competition with immobilised ligand,,0.1 µM,remaining binding,100%
Cc1ccc(Nc2nccc(N(C)c3ccc4c(C)n(C)nc4c3)n2)cc1S(N)(=O)=O,enzyme activity,inhibitor,,,0.5 µM,remaining activity,105%
COc1cc(Cl)c(C(=O)N[C@@H](CN[C@H]2CC[C@@H](N)CC2)Cc2ccc(C#N)cc2)cc1-c1ccc(CN[C@H](C)c2ccc(C)cc2)o1,enzyme activity,inhibitor,,,1 µM,remaining activity,93%
CCOCCn1cc(C(=O)Nc2ccc(-n3nc(-c4cccnc4)cc3C(F)(F)F)cn2)ccc1=O,cell-free assay,,competition with immobilised ligand,,1 µM,remaining binding,100%
CCN1CCN(Cc2ccc(NC(=O)c3ccc(C)c(/C=C/c4cnc5[nH]ccc5c4OC)c3)cc2C(F)(F)F)CC1,target engagement in cells,inhibitor,chemoproteomics,A-375,0.5 µM,inhibition,-15.8%
c1ccc(CNc2nc(N3CCOc4ccccc43)nc3c2CCCC3)cc1,target engagement in cells,inhibitor,chemoproteomics,,20 mM,inhibition,-7.6%
CCN1CCN(Cc2ccc(NC(=O)c3ccc(C)c(Oc4ccnc5[nH]ccc45)c3)cc2C(F)(F)F)CC1,target engagement in cells,inhibitor,chemoproteomics,A-375,0.5 µM,inhibition,-10.4%
CO[C@@H](C)c1c(Nc2ccc([C@@H](N(C)C(=O)C3CCS(=O)(=O)CC3)C(F)(F)F)cc2)cnc2cc(Cl)nn12,cell-free assay,,competition with immobilised ligand,,1 µM,remaining binding,100%
COc1ccc(COc2ccc(Cc3cnc(N)nc3N)cc2OC)cc1,cell-free assay,,,,0.5 µM,remaining signal,95.6%
O=C(Nc1cnn(-c2csc(C(=O)NC3COC3)c2)c1)Nc1c(F)cccc1Cl,enzyme activity,inhibitor,,,5 µM,remaining activity,77.2%
O=C(Nc1cnc(Oc2ccc(F)cc2)nc1)N1CCc2ncccc2[C@@H]1c1ccc(F)cc1,cell-free assay,,competition with immobilised ligand,,1 µM,remaining binding,84%
CC(C)(C)c1nc2c(s1)c1nc(N)ncc1c1ccc(NS(=O)(=O)c3c(F)cccc3F)c(F)c12,enzyme activity,inhibitor,radiometric,,1 µM,remaining activity,92%
CNC(=O)c1ccc(Nc2ncc(C(F)(F)F)c(NCc3nccnc3N(C)S(C)(=O)=O)n2)cc1,cell-free assay,,competition with immobilised ligand,,0.1 µM,remaining binding,75%
Nc1ncnc2occ(-c3ccc(NC(=O)Nc4cc(C(F)(F)F)ccc4F)cc3)c12,cell-free assay,inhibitor,,,20 µM,remaining signal,22%
C[C@H](c1ccnc(Nc2nc3ccc(-c4cc(N(C)C)ncn4)cc3[nH]2)c1)N1CCN(C(=O)CC(F)(F)F)CC1,cell-free assay,,competition with immobilised ligand,,0.1 µM,remaining binding,93%
Cc1sc(C(=O)NC2COC2)cc1-n1cc(NC(=O)Nc2c(F)cccc2Cl)cn1,enzyme activity,inhibitor,,,10 µM,remaining activity,90.4%
C[S+]([O-])c1ccc(-c2nc(-c3ccncc3)c(-c3ccc(F)cc3)[nH]2)cc1 (stereo not shown),cell-free assay,,,,0.5 µM,remaining signal,94.7%
